The source of these data is ChEMBL document CHEMBL4823330, “Piperazinyl Bicyclic Derivatives as Selective Ligands of the α2δ-1 Subunit of Voltage-Gated Calcium Channels” (ACS Med Chem Lett, 2021).

By inhibition is commonly meant the change of the read-out against control, counted positive when it falls. In general, Ki refers to the equilibrium dissociation constant of an inhibitor or competing ligand from its target.

Structures are written as SMILES. The source made the active and inactive calls. The calls are words filed in the database; no cut-off is given here.

T1 sequence (P54289 25-956 limits assumed): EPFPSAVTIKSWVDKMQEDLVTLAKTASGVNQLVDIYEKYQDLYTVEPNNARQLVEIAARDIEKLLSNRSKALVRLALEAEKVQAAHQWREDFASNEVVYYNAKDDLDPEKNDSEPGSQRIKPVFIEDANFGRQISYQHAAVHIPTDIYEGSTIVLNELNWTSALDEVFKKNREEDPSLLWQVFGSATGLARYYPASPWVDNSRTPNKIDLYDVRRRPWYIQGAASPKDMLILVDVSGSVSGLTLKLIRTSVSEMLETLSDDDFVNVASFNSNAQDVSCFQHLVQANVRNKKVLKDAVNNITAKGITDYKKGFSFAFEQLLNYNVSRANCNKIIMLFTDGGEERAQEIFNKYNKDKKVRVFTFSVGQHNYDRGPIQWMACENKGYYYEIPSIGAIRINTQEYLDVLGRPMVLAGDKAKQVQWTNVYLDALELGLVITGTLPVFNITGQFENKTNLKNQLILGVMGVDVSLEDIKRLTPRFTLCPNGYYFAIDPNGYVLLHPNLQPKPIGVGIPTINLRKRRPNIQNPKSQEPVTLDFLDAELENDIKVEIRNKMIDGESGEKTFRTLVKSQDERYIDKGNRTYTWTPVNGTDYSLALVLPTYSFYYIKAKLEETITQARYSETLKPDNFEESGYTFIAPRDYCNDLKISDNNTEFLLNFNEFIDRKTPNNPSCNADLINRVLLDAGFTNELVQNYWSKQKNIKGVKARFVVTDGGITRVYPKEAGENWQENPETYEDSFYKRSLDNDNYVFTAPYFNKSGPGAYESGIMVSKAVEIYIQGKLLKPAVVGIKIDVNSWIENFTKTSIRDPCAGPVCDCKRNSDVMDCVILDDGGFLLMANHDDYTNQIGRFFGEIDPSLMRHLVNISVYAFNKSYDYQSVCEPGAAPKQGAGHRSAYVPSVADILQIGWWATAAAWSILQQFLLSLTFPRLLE
T1 sequence (P54289 957-1103 limits assumed): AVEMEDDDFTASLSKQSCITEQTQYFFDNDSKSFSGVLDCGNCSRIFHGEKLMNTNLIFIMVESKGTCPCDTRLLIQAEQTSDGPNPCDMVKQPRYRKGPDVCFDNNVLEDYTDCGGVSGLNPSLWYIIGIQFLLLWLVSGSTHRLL
Chain of CYP3A4 (P08684 whole entry): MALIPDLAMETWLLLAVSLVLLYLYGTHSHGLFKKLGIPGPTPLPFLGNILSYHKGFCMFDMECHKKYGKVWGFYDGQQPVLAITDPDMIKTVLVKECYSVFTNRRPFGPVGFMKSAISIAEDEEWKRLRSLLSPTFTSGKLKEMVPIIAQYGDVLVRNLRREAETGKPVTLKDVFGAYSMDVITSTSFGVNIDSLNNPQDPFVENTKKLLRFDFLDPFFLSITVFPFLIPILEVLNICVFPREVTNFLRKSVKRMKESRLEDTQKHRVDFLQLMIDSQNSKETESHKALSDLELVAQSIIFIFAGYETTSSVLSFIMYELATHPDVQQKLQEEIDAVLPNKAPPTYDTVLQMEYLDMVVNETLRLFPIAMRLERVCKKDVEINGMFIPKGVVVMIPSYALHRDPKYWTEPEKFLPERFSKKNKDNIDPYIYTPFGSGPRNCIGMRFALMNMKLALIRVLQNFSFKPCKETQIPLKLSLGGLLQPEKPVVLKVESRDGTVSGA
Chain of Alpha-1A adrenergic receptor (Homo sapiens) (P35348 whole entry): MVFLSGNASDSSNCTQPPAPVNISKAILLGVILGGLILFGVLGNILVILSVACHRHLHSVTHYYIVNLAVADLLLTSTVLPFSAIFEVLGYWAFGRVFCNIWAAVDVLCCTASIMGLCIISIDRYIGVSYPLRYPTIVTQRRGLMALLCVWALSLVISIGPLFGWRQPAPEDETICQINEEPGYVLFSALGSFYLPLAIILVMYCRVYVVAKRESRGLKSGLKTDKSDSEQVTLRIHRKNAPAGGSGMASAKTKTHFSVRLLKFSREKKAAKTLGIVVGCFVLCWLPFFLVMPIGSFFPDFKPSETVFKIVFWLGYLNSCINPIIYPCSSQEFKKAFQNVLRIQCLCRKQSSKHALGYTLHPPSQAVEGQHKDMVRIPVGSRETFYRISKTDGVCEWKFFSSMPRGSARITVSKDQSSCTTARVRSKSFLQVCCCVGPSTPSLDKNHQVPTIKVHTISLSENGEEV
Chain of Sodium-dependent dopamine transporter (Homo sapiens) (Q01959 whole entry): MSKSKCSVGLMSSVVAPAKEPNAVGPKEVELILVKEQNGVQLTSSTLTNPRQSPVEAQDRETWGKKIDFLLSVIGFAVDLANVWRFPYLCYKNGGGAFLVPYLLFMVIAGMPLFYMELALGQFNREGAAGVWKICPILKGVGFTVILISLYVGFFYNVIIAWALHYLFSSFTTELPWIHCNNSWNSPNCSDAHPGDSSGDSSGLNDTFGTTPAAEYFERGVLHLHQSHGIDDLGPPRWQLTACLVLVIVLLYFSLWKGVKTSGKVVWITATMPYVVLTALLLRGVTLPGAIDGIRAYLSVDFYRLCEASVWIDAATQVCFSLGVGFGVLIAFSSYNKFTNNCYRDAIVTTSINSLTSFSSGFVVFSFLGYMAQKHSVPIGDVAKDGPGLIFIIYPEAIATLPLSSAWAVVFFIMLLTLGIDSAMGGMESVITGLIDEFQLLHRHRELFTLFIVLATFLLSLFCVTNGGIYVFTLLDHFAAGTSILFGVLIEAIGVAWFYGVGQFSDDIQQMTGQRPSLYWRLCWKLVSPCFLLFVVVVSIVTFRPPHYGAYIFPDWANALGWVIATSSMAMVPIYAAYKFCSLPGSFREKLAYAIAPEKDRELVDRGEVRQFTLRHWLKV

The target of one data set is CYP3A4 (Homo sapiens, UniProt P08684). Description: Inhibition of recombinant CYP3A4 (unknown origin) using BFC as substrate at 1 uM measured after 30 mins in presence of NADPH generating system by fluorescence assay relative to control. The conditions noted are these: recombinant CYP3A4, probe BFC. The data set is classed as ADME. An outline of the steps:
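Recombinant human CYP3A4 incubated with test compound at 1 μM. 7-Benzyloxy-4-trifluoromethylcoumarin (BFC) was the probe substrate, with fluorescence read-out, reported as percent inhibition.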
As to `CCCC(c1nc2ccc(Br)cc2c(=O)n1CC)N1C[C@@H](C)N[C@@H](C)C1` (some centres undefined), the inhibition at 0.5 h, 1 µM was 95%.

Regarding `CCCC(c1nc2cccc(Br)c2c(=O)n1CC)N1C[C@@H](C)N[C@@H](C)C1` (some centres undefined), the inhibition at 0.5 h, 1 µM amounted to 95%.

As to `CCC(c1nc2ccccc2c(=O)n1CCOC)N1C[C@@H](C)N[C@@H](C)C1` (some centres undefined), the inhibition at 0.5 h, 1 µM turned out to be 86%.

`CCC(c1nc2ccccc2c(=O)n1CCOC)N1CCNCC1` (centres undefined): the inhibition at 0.5 h, 1 µM was determined as 37%.

As to `CCCC(c1nc2cc(Br)ccc2c(=O)n1CC)N1C[C@@H](C)N[C@@H](C)C1` (some centres undefined), the inhibition at 0.5 h, 1 µM worked out at 97%.

With `CCCC(c1nc2cc(-c3ccncc3)ccc2c(=O)n1CC)N1C[C@@H](C)N[C@@H](C)C1` (some centres undefined), the inhibition at 0.5 h, 1 µM stood at 97%.

Regarding `CCCC(c1nc2ccccc2c(=O)n1Cc1ccco1)N1C[C@@H](C)N[C@@H](C)C1` (some centres undefined), the inhibition at 0.5 h, 1 µM is 99%.

Take `CCCC(c1nc2ccc(-c3ccncc3)cc2c(=O)n1CC)N1C[C@@H](C)N[C@@H](C)C1` (some centres undefined): the inhibition at 0.5 h, 1 µM stood at 92%.

For the compound `CCC[C@H](c1nc2ccc(Br)cc2c(=O)n1CC)N1CCN[C@@H](C)C1`, the inhibition at 0.5 h, 1 µM came out at 73%.

For the compound `CCC[C@H](c1nc2ccc(Br)cc2c(=O)n1CC)N1CCN[C@@H](CC)C1`, the inhibition at 0.5 h, 1 µM is 97%.

For the compound `CCC[C@@H](c1nc2ccncc2c(=O)n1CC)N1CCN[C@@H](C)C1`, the inhibition at 0.5 h, 1 µM was 44%.

Regarding `CCC[C@H](c1nc2ccc(Br)cc2c(=O)n1CC)N1CCN[C@H](C)C1`, the inhibition at 0.5 h, 1 µM came out at 51%.

As for `CCCC(c1nc2ccc(C#N)cc2c(=O)n1CC)N1C[C@@H](C)N[C@@H](C)C1` (some centres undefined), the inhibition at 0.5 h, 1 µM was 70%.

On to `CCC[C@H](c1nc2ccc(Br)cc2c(=O)n1CC)N1C[C@@H](C)N[C@@H](C)C1`, for which the inhibition at 0.5 h, 1 µM worked out at 94%.

On to `CCCC(c1nc2ccccc2c(=O)n1Cc1ccccc1)N1C[C@@H](C)N[C@@H](C)C1` (some centres undefined), for which the inhibition at 0.5 h, 1 µM was found to be 98%.

For the compound `CCCC(c1nc2ccc(Br)cc2c(=O)n1CC)N1CCNCC1` (centres undefined), the inhibition at 0.5 h, 1 µM came to 65%.

The next data set deals with 5-hydroxytryptamine receptor 2B (Homo sapiens) (UniProt P41595). Put plainly: Binding affinity to 5HT2B receptor (unknown origin).
Chain of 5-hydroxytryptamine receptor 2B (Homo sapiens) (P41595 whole entry): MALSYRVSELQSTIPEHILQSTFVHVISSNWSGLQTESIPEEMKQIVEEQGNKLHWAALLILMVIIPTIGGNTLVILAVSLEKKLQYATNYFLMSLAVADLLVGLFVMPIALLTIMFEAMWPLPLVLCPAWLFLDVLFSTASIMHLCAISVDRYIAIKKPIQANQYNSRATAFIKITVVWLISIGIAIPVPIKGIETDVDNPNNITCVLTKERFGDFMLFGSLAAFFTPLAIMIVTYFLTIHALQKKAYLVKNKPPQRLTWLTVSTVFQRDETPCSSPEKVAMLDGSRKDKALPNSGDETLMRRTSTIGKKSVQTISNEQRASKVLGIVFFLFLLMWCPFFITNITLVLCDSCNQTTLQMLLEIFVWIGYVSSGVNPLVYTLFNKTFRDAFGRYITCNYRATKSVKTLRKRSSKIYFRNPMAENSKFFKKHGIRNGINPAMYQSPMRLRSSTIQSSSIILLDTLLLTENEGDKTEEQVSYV
Conditions: not given
Take `CCC[C@H](c1nc2ccc(Br)cc2c(=O)n1CC)N1CCN[C@@H](C)C1`: the outcome was Active.

As for `CCC[C@H](c1nc2ccc(Br)cc2c(=O)n1CC)N1CCN[C@H](C)C1`, the outcome was Active.

For another data set, the target named is 5-hydroxytryptamine receptor 1A (Homo sapiens) (UniProt P08908). Put plainly: Binding affinity to 5HT1A receptor (unknown origin).
Chain of 5-hydroxytryptamine receptor 1A (Homo sapiens) (P08908 whole entry): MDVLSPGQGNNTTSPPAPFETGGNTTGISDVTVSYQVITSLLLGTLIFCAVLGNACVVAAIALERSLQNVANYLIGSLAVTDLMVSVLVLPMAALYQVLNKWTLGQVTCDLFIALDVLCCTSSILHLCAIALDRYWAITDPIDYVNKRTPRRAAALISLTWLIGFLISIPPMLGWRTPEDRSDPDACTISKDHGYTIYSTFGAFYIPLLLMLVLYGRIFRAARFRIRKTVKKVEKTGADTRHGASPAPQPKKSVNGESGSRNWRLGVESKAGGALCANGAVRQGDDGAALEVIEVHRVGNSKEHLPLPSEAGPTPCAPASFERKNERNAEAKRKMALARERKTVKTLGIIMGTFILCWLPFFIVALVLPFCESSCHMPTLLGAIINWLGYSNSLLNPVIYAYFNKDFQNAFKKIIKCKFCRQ
Conditions: not given
For the compound `CCC[C@H](c1nc2ccc(Br)cc2c(=O)n1CC)N1CCN[C@@H](C)C1`, the outcome was Active.

Take `CCC[C@H](c1nc2ccc(Br)cc2c(=O)n1CC)N1CCN[C@H](C)C1`: the outcome was Active.

The target of the next data set is Sodium-dependent noradrenaline transporter (Homo sapiens) (UniProt P23975). Put plainly: Binding affinity to norepinephrine transporter (unknown origin).
Chain of Sodium-dependent noradrenaline transporter (Homo sapiens) (P23975 whole entry): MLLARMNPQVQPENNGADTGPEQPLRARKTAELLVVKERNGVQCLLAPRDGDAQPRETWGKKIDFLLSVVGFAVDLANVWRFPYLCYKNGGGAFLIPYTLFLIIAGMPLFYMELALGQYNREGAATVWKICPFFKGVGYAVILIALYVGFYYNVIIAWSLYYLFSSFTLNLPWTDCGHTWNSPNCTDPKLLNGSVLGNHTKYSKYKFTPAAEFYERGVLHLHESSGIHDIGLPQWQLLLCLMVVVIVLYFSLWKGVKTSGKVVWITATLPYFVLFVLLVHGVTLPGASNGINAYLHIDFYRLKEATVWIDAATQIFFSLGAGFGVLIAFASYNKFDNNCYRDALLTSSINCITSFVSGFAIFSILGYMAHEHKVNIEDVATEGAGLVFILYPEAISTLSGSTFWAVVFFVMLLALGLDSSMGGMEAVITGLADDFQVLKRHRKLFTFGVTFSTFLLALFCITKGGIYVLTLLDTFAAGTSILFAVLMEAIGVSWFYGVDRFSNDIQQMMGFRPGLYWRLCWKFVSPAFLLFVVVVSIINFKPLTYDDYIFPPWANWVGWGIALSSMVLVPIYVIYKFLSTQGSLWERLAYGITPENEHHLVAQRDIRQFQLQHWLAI
Conditions: not given
With `CCC[C@H](c1nc2ccc(Br)cc2c(=O)n1CC)N1CCN[C@@H](C)C1`, the result was Active.

Consider `CCC[C@H](c1nc2ccc(Br)cc2c(=O)n1CC)N1CCN[C@H](C)C1`, for which the outcome was Active.

A further data set addresses Sodium-dependent dopamine transporter (Homo sapiens) (UniProt Q01959). Put plainly: Binding affinity to dopamine transporter (unknown origin).
Conditions: not given
For the compound `CCC[C@H](c1nc2ccc(Br)cc2c(=O)n1CC)N1CCN[C@@H](C)C1`, the outcome was Active.

As for `CCC[C@H](c1nc2ccc(Br)cc2c(=O)n1CC)N1CCN[C@H](C)C1`, the result was Active.

Another data set addresses T1, Voltage-dependent calcium channel subunit alpha-2/delta-1 (Homo sapiens, UniProt P54289). Description: Displacement of [3H]-gabapentin from human Cav alpha2delta1 expressed in CHO-K1 cell membranes incubated for 60 mins by scintillation counting method. Set-up: species or system Membrane.
Conditions: not given
An outline of the steps: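 Radioligand binding with [3H]-gabapentin on α2δ-1-enriched membranes from CHO-K1 cells expressing human Cav2.2/β3/α2δ1. Compounds were first screened at 10 μM. Ki was calculated for those giving more than 50% inhibition. Values are mean ± SD of two determinations.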
As to `CCCC(c1nc2c(Br)cccc2c(=O)n1CC)N1C[C@@H](C)N[C@@H](C)C1` (some centres undefined), the Ki was above 1000 nM.

Consider `CCC(c1nc2ccccc2c(=O)n1CCCOC)N1C[C@@H](C)N[C@@H](C)C1` (some centres undefined), for which the Ki is above 10000 nM.

Regarding `CCCC(c1nc2ccc(Br)cc2c(=O)n1CC)N1C[C@@H](C)N[C@@H](C)C1` (some centres undefined), the Ki was determined as 16 nM.

Regarding `CCCC(c1nc2cccc(Br)c2c(=O)n1CC)N1C[C@@H](C)N[C@@H](C)C1` (some centres undefined), the Ki stood at 66 nM.

Turning to `CCC(c1nc2ccccc2c(=O)n1CCOC)N1C[C@@H](C)N[C@@H](C)C1` (some centres undefined), the Ki is 761 nM.

Turning to `CCC(c1nc2ccccc2c(=O)n1CCOC)N1CCNCC1` (centres undefined), the Ki was determined as 1810 nM.

`CCCC(c1nc2cc(Br)ccc2c(=O)n1CC)N1C[C@@H](C)N[C@@H](C)C1` (some centres undefined): the Ki worked out at 15 nM.

In the case of `CCCC(c1nc2cc(-c3ccncc3)ccc2c(=O)n1CC)N1C[C@@H](C)N[C@@H](C)C1` (some centres undefined), the Ki worked out at 18 nM.

For `CCCC(c1nc2ccccc2c(=O)n1Cc1ccco1)N1C[C@@H](C)N[C@@H](C)C1` (some centres undefined), the Ki is 230 nM.

Regarding `CCCC(c1nc2ccc(-c3ccncc3)cc2c(=O)n1CC)N1C[C@@H](C)N[C@@H](C)C1` (some centres undefined), the Ki was found to be 38 nM.

Take `CCC[C@H](c1nc2ccc(Br)cc2c(=O)n1CC)N1CCN[C@@H](C)C1`: the Ki was 91 nM.

Take `CCC[C@H](c1nc2ccc(Br)cc2c(=O)n1CC)N1CCN[C@@H](CC)C1`: the Ki came out at 123 nM.

For the compound `CCC[C@@H](c1nc2ccncc2c(=O)n1CC)N1CCN[C@@H](C)C1`, the Ki is above 1000 nM.

Consider `CCC[C@H](c1nc2ccc(Br)cc2c(=O)n1CC)N1CCN[C@H](C)C1`, for which the Ki came to 16 nM.

Take `CCCC(c1nc2ccc(C#N)cc2c(=O)n1CC)N1C[C@@H](C)N[C@@H](C)C1` (some centres undefined): the Ki was determined as 288 nM.

Take `CCC[C@H](c1nc2ccc(Br)cc2c(=O)n1CC)N1C[C@@H](C)N[C@@H](C)C1`: the Ki worked out at 8 nM.

Take `CCCC(c1nc2ccccc2c(=O)n1Cc1ccccc1)N1C[C@@H](C)N[C@@H](C)C1` (some centres undefined): the Ki stood at 4820 nM.

With `CCCC(c1nc2ccc(Br)cc2c(=O)n1CC)N1CCNCC1` (centres undefined), the Ki turned out to be 76 nM.

The next data set concerns the target Alpha-1A adrenergic receptor (Homo sapiens) (UniProt P35348). Put plainly: Binding affinity to alpha1A receptor (unknown origin).
Conditions: not given
Turning to `CCC[C@H](c1nc2ccc(Br)cc2c(=O)n1CC)N1CCN[C@@H](C)C1`, the outcome was Active.

Regarding `CCC[C@H](c1nc2ccc(Br)cc2c(=O)n1CC)N1CCN[C@H](C)C1`, the result was Active.

Another data set deals with Sodium-dependent serotonin transporter (Homo sapiens) (UniProt P31645). Description: Binding affinity to serotonin transporter (unknown origin).
Chain of Sodium-dependent serotonin transporter (Homo sapiens) (P31645 whole entry, looked up): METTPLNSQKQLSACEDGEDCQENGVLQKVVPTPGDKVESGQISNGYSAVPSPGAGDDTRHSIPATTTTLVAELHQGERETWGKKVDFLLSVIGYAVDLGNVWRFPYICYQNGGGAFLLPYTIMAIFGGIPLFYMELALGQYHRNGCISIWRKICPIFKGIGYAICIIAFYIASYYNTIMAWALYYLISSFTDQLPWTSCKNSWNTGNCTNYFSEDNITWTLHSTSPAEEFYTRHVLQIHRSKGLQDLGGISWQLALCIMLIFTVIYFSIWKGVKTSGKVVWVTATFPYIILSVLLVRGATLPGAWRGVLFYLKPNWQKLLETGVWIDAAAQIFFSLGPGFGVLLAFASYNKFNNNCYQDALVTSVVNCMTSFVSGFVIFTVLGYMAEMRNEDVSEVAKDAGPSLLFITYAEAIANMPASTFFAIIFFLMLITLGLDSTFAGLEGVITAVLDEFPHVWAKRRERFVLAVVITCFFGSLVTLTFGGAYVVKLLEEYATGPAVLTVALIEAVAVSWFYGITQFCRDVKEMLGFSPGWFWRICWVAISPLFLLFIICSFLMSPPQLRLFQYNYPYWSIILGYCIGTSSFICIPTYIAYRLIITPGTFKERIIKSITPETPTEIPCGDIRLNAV
Conditions: not given
In the case of `CCC[C@H](c1nc2ccc(Br)cc2c(=O)n1CC)N1CCN[C@@H](C)C1`, the result was Active.

For the compound `CCC[C@H](c1nc2ccc(Br)cc2c(=O)n1CC)N1CCN[C@H](C)C1`, the outcome was Active.

Another data set deals with Histamine H1 receptor (Homo sapiens) (UniProt P35367). Description: Binding affinity to histamine H1 receptor (unknown origin).
Conditions: not given
As for `CCC[C@H](c1nc2ccc(Br)cc2c(=O)n1CC)N1CCN[C@@H](C)C1`, the result was Active.

For `CCC[C@H](c1nc2ccc(Br)cc2c(=O)n1CC)N1CCN[C@H](C)C1`, the outcome was Active.

In a further data set the target is Sigma non-opioid intracellular receptor 1 (Homo sapiens) (UniProt Q99720). Description: Binding affinity to sigma 1 receptor (unknown origin).
Conditions: not given
For `CCC[C@H](c1nc2ccc(Br)cc2c(=O)n1CC)N1CCN[C@@H](C)C1`, the result was Active.

Take `CCC[C@H](c1nc2ccc(Br)cc2c(=O)n1CC)N1CCN[C@H](C)C1`: the result was Active.

Another data set addresses Kappa-type opioid receptor (Homo sapiens) (UniProt P41145). Description: Binding affinity to kappa opioid receptor (unknown origin).
Conditions: not given
As for `CCC[C@H](c1nc2ccc(Br)cc2c(=O)n1CC)N1CCN[C@@H](C)C1`, the outcome was Active.

Regarding `CCC[C@H](c1nc2ccc(Br)cc2c(=O)n1CC)N1CCN[C@H](C)C1`, the result was Active.

The next data set addresses T1, Voltage-dependent calcium channel subunit alpha-2/delta-1. Put plainly: Displacement of [3H]-gabapentin from human Cav alpha2delta1 expressed in CHO-K1 cell membranes at 10 uM incubated for 60 mins by scintillation counting method relative to control. The settings on record: Membrane. An outline of the steps: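 Human α2δ-1-enriched membranes from CHO-K1 cells stably expressing human Cav2.2/β3/α2δ1. Test compound at 10 μM competes with [3H]-gabapentin radioligand, and percent inhibition of specific binding is recorded. Compounds exceeding 50% inhibition go on to Ki determination, with Ki values given as the mean of two determinations.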
(In general: In a radioligand displacement assay an active substance lowers the binding of a labelled ligand.)
Turning to `CCC(c1nc2ccccc2c(=O)n1CCCOC)N1C[C@@H](C)N[C@@H](C)C1` (some centres undefined), the inhibition was below 50%.

A further data set has as its target Alpha-2A adrenergic receptor (Homo sapiens) (UniProt P08913). Put plainly: Binding affinity to alpha2A receptor (unknown origin).
Conditions: not given
For `CCC[C@H](c1nc2ccc(Br)cc2c(=O)n1CC)N1CCN[C@@H](C)C1`, the outcome was Active.

For `CCC[C@H](c1nc2ccc(Br)cc2c(=O)n1CC)N1CCN[C@H](C)C1`, the result was Active.

For a further data set, the target named is Delta-type opioid receptor (Homo sapiens) (UniProt P41143). Put plainly: Binding affinity to delta opioid receptor (unknown origin).
Conditions: not given
Regarding `CCC[C@H](c1nc2ccc(Br)cc2c(=O)n1CC)N1CCN[C@@H](C)C1`, the outcome was Active.

Consider `CCC[C@H](c1nc2ccc(Br)cc2c(=O)n1CC)N1CCN[C@H](C)C1`, for which the outcome was Active.

The target of a further data set is Mu-type opioid receptor (Homo sapiens, UniProt P35372). Description: Binding affinity to mu opioid receptor (unknown origin).
Conditions: not given
The compound `CCC[C@H](c1nc2ccc(Br)cc2c(=O)n1CC)N1CCN[C@@H](C)C1` yielded a Ki of 157 nM.

As for `CCC[C@H](c1nc2ccc(Br)cc2c(=O)n1CC)N1CCN[C@H](C)C1`, the outcome was Active.
